Activity calls are given as the source filed them. No cut-off for these calls is given here.

Data set [1] is described as follows: Tmax in Wistar rat at 5 mg/kg, po via gavage by LC-Ms/MS analysis. In kind it is ADME, organism-based. The conditions noted are these: in vivo. Put shortly:
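Male Wistar rats (230 ± 15 g), fasted overnight with water available. IV dosing at 3 mg/kg by tail vein as solution (0.6 mg/mL, 5 mL/kg). PO dosing at 5 mg/kg by oral gavage. Serial blood sampling into K2EDTA from 0.008 (IV only) to 24 h. Plasma precipitated with acetonitrile containing internal standard and analysed by LC/MS/MS. Non-compartmental parameters calculated per animal; values are means of n = 4.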

The nature of data set [2]: Drug uptake in Wistar rat brain at 5 mg/kg, po via gavage measured at 1 hr post dose by LC-Ms/MS analysis. In kind it is ADME, organism-based. The conditions noted are these: read-out: Drug uptake. Put shortly:
(§1)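 Male Wistar rats, fasted overnight and for 2 h after dosing, given an oral solution at 5 mg/kg (0.5 mg/mL). Vehicle: NMP 10% with Labrasol 30% or PEG-400 20%, in citrate buffer […]. Blood and brain were taken at discrete time points, n = 2 per time point. Brain was homogenized 1:2 in PBS. Samples were precipitated with acetonitrile and run on LC-MS/MS; LLOQ 10 ng/mL.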

The target of data set [3] is T1, hERG (KCNH2) (Homo sapiens, UniProt Q12809). In words: Inhibition of human ERG at 5 uM relative to control.
The nature of data set [4]: Drug uptake in Wistar rat brain at 5 mg/kg, po via gavage measured at 2 hrs post dose by LC-Ms/MS analysis. The format is ADME, organism-based. The conditions noted are these: read-out: Drug uptake. Put shortly:
as §1

Data set [5] can be described thus: Plasma concentration in Wistar rat at 5 mg/kg, po via gavage measured at 4 hrs post dose by LC-Ms/MS analysis. The format is ADME, organism-based. Put shortly:
as §1

Data set [6] addresses T1, hERG (KCNH2). In words: Inhibition of human ERG at 25 uM relative to control.
Another data set has as its target CYP2C9 (Homo sapiens, UniProt P11712). In words: Inhibition of CYP2C9 (unknown origin) at 5 uM relative to control. The format is ADME.
Data set [7] can be described thus: Plasma concentration in Wistar rat at 5 mg/kg, po via gavage measured at 1 hr post dose by LC-Ms/MS analysis. In kind it is ADME, organism-based. Put shortly:
as §1

Data set [8] in a line: Drug uptake in Wistar rat brain at 5 mg/kg, po via gavage measured at 4 hrs post dose by LC-Ms/MS analysis. In kind it is ADME, organism-based. The conditions noted are these: read-out: Drug uptake. Put shortly:
as §1

In the next data set the target is T2, Adenosine receptor A2b (Homo sapiens, UniProt P29275).
T2 sequence (P29275 whole entry): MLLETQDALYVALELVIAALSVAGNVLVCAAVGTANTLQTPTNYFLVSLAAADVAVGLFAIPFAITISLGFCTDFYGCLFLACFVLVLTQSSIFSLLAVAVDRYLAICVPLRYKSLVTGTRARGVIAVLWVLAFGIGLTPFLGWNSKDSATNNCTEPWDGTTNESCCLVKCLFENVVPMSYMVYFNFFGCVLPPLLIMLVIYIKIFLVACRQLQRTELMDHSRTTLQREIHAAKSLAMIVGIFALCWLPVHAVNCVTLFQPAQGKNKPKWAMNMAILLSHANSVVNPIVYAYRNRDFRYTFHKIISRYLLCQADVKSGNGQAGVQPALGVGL
As to the kind of experiment: Displacement of [3H]MRS-1754 from human adenosine A2B receptor expressed in HEK293 cell membranes after 90 mins. Put shortly:
(§2)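 Membranes from HEK-293 cells stably transfected with human receptor, pre-treated with adenosine deaminase. Radioligands: 1 nM [3H]DPCPX (A1), 1 nM [3H]ZM241385 (A2A), 1.6 nM [3H]MRS-1754 (A2B), 2 nM [3H]HEMADO (A3). Buffers: Tris pH 7.4 (A1, A2A, A3) or pH 6.5 (A2B), with ADA. Incubated 90 min at room temperature, then filtered. Nonspecific binding defined with 100 µM NECA. Ki from 8 concentrations run in triplicate.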
For orientation: Loss of bound radioactivity is the signal in a displacement assay; it reports binding, not function.

The nature of data set [9]: AUC(0 to t) in Wistar rat at 5 mg/kg, po via gavage by LC-Ms/MS analysis. The conditions noted are these: in vivo. The format is ADME, organism-based. Put shortly: (§3)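 Male Wistar rats (230 ± 15 g), fasted overnight with water available. IV dose of 3 mg/kg given by tail vein as a solution (0.6 mg/mL, 5 mL/kg). PO dose of 5 mg/kg given by gavage as a suspension. Blood was collected into K2EDTA at 0.008 (IV only) to 24 h and plasma was spun off. Samples were precipitated with acetonitrile and run on LC/MS/MS. Parameters came from non-compartmental analysis of individual animals, mean of n = 4.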

For the next data set, the system named is Liver. As to the kind of experiment: Metabolic stability in human liver microsomes assessed as metabolic rate measured after 30 mins in presence of NADPH. The format is ADME, microsome. The conditions noted are these: 0.5 h. On the technique in general: Microsomes from liver hold many membrane-bound enzymes, among them those of drug oxidation.
Data set [10] can be described thus: Cmax in Wistar rat at 5 mg/kg, po via gavage by LC-Ms/MS analysis. Details: dose 5 mg/kg, route oral. The format is ADME, organism-based. The conditions noted are these: in vivo. Put shortly: as §3
Data set [11] is described as follows: Protein binding in mouse plasma at 5 uM. The format is ADME, cell-free. The conditions noted are these: read-out: PPB (converted).
The nature of data set [12]: Plasma concentration in Wistar rat at 5 mg/kg, po via gavage measured at 2 hrs post dose by LC-Ms/MS analysis. In kind it is ADME, organism-based. Put shortly:
as §1

A further data set concerns the target CYP2C19 (Homo sapiens, UniProt P33261). As to the kind of experiment: Inhibition of CYP2C19 (unknown origin) at 5 uM relative to control. In kind it is ADME.
For a further data set, the target named is Adenosine receptor A2a (Homo sapiens, UniProt P29274). In words: Displacement of [3H]ZM241385 from human adenosine A2A receptor expressed in HEK293 cell membranes at 1 uM after 90 mins relative to control. Put shortly: as §2
The next data set concerns the target T3, Adenosine receptor A3 (Homo sapiens, UniProt P0DMS8).
T3 sequence (P0DMS8 whole entry): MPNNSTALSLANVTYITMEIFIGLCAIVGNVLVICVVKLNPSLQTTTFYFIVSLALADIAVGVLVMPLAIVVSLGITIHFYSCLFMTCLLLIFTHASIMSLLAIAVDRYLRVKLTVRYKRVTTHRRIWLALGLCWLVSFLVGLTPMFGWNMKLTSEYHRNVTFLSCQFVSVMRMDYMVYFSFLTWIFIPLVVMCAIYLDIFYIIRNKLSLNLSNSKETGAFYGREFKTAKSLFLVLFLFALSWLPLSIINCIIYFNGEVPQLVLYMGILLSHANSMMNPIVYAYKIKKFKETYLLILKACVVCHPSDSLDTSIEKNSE
In words: Displacement of [3H]HEMADO from human adenosine A3 receptor expressed in HEK293 cell membranes after 90 mins. Put shortly: as §2

The test system of data set [13] is Rattus norvegicus. In words: Diuretic activity in Wistar rat at 10 to 30 mg/kg, po via gavage measured after 4 hrs. The format is functional, organism-based. Put shortly:
(§4)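 Male Wistar rats (250-300 g, n = 6) dosed orally at 5 mL/kg. Vehicles: DMAC 5%/NaOH/saline, or NMP 10%/PEG-400 20%/saline pH 12.0. Rats were then kept singly in metabolic cages without food or water for 4 h. Urine volume, Na+ and K+ were measured with a biochemistry analyser.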

Data set [14] in a line: Ratio of drug level in Wistar rat brain to plasma at 5 mg/kg, po via gavage measured at 1 hr post dose by LC-Ms/MS analysis. In kind it is ADME, organism-based. The conditions noted are these: read-out: BPR. Put shortly: as §1
Data set [15] in a line: Ratio of drug level in Wistar rat brain to plasma at 5 mg/kg, po via gavage measured at 2 hrs post dose by LC-Ms/MS analysis. The format is ADME, organism-based. The conditions noted are these: read-out: BPR. Put shortly: as §1
Data set [16] deals with Rattus norvegicus. In words: Kaliuretic activity in Wistar rat at 3 to 30 mg/kg, po via gavage measured after 4 hrs. The format is functional, organism-based. Put shortly: as §4
Data set [17] relates to Rattus norvegicus. As to the kind of experiment: Effect on serum Na+ level in Wistar rat at 3 to 30 mg/kg, po via gavage. The format is ADME, organism-based. The conditions noted are these: in vivo.

T1 sequence (Q12809 whole entry): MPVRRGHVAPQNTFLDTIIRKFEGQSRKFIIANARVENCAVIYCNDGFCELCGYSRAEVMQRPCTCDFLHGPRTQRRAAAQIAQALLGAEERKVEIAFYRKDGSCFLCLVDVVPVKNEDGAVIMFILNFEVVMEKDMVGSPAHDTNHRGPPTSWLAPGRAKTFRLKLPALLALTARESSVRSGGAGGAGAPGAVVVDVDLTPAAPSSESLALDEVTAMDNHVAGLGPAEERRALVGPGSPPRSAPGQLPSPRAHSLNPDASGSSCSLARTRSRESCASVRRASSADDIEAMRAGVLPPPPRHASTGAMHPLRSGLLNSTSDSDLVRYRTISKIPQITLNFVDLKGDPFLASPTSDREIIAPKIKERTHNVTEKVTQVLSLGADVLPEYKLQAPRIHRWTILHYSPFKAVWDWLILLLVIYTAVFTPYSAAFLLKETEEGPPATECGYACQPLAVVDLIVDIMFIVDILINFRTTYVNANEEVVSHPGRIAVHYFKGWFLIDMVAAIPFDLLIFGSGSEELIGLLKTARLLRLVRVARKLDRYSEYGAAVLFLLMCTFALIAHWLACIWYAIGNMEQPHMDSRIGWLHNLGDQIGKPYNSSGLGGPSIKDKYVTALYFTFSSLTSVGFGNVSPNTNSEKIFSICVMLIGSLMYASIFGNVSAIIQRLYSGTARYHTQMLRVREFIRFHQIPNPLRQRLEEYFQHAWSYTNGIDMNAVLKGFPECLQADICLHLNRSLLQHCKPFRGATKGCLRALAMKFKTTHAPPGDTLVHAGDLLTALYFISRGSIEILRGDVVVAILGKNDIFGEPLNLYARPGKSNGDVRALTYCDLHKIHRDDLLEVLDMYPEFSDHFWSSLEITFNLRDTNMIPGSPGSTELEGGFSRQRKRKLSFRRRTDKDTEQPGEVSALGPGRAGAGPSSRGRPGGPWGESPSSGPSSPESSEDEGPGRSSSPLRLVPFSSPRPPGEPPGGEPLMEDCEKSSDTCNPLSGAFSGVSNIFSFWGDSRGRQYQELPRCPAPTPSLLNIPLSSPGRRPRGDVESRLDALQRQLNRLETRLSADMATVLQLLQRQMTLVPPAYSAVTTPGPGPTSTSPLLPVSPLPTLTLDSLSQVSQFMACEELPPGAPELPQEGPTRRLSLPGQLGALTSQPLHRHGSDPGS
CYP2C19, sequence (P33261 whole entry): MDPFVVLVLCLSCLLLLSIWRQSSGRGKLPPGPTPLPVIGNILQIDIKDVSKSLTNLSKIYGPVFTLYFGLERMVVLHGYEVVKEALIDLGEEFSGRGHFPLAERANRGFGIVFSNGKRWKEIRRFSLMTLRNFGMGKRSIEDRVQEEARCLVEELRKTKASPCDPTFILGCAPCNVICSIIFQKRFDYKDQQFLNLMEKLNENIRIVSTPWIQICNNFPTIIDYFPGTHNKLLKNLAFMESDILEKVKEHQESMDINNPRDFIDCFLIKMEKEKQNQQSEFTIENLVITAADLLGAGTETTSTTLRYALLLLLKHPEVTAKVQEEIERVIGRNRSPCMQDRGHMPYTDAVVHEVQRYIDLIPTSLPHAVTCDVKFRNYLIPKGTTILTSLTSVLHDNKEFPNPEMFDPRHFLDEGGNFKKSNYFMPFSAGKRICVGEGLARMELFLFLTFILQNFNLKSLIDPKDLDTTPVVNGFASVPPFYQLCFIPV
Adenosine receptor A2a, sequence (P29274 whole entry): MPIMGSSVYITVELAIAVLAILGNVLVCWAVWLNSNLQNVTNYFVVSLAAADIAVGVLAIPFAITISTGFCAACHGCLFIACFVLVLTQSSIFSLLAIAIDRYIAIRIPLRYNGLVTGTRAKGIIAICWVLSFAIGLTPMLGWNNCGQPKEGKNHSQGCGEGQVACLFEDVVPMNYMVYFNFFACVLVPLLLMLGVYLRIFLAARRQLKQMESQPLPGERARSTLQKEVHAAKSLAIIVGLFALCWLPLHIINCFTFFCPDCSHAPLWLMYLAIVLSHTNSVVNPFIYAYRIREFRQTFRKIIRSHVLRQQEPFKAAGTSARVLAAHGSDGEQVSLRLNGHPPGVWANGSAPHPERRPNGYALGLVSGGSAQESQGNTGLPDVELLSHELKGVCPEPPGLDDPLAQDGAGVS
CYP2C9, sequence (P11712 whole entry): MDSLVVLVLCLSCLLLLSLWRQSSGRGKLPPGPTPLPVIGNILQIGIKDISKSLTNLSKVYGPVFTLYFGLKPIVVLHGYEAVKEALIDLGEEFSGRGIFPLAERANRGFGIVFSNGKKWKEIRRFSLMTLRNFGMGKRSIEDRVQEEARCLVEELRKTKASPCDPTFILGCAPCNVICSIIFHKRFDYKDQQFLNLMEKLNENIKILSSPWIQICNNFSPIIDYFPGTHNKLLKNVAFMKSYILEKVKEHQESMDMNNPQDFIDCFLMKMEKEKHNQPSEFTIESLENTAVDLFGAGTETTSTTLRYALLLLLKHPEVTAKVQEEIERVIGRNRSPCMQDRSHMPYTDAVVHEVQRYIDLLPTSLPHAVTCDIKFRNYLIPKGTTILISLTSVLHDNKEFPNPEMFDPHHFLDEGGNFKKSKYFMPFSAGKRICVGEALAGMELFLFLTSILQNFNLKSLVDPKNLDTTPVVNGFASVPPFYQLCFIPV

In the case of `CCCn1c(-c2cccc(OC)c2)nc2nc(C3CCCC3)[nH]c2c1=O`, the Tmax in data set [1] worked out at 18 min. The concentration at 1 h in data set [2] is 10 ng/g; in data set [7], 670 nM. Besides, the inhibition at 5 µM amounted to 9% at hERG (KCNH2) [3] and 7% against CYP2C9. Moreover, the figures for the concentration at 2 h in data set [4] and in [12] were 10 ng/g and 540 nM, respectively. Also, the concentration at 4 h in data set [5] worked out at 40 nM; in data set [8], 10 ng/g. The molecule further yielded an inhibition at 25 µM at hERG (KCNH2) [6] of 72%. In addition, affinity at Adenosine receptor A2b was put at a Ki of 1.1 µM. Besides, the AUC(0-t) in data set [9] was found to be 1.6 µM·h. Besides, the Drug metabolism in the data set with Liver is given as 0.03 nmol/min/mg. In addition, the Cmax in data set [10] turned out to be 1740 nM. Further, the fraction unbound at 5 µM in [11] is 0.05.

Turning to `CCCn1c(Oc2cccnc2C)nc2nc(C3CCCC3)[nH]c2c1=O`, the inhibition at 5 µM on CYP2C19 is 10%; against CYP2C9, 4%. For the same molecule, on Adenosine receptor A2a, the inhibition stood at 33%. For the same molecule, in the data set on Liver, the Drug metabolism came to 0.06 nmol/min/mg.

As to `CCCn1c(Oc2ccc(F)c(F)c2)nc2nc(C3CCCC3)[nH]c2c1=O`, the Tmax in data set [1] was found to be 97.8 min. The values for the concentration at 1 h in data set [2] and in [7] were 90 nM and 1640 nM, respectively. The inhibition at 5 µM against CYP2C19 was 0%; on hERG (KCNH2) [3], 2%. Moreover, the IC50 at Adenosine receptor A3 and at Adenosine receptor A2b was over 10 µM each time. The concentration at 2 h is 50 nM in data set [4] and 940 nM in data set [12]. The concentration at 4 h in data set [5] stood at 1810 nM; in [8], 80 nM. The molecule further displayed an inhibition at 25 µM against hERG (KCNH2) [6] of 4%. On Adenosine receptor A2b, the Ki was over 10 µM. Moreover, the outcome in the data set on Rattus norvegicus [13] and in the data set with Rattus norvegicus [16] was Active. The AUC(0-t) in data set [9] is 3.19 µM·h. For the same molecule, the Kp at 1 h in data set [14] was determined as 0.05. Further, the inhibition result at Adenosine receptor A2a is “inactive”. Also, the Kp at 2 h in data set [15] amounted to 0.05. Moreover, the Drug metabolism in the data set on Liver was 0.05 nmol/min/mg. In addition, the Cmax in data set [10] was found to be 9710 nM. The fraction unbound at 5 µM in data set [11] is 0.01. Further, in the data set on Rattus norvegicus [17], the Activity result is listed as “Non-Toxic”.

As usually defined, the Tmax is the time from dosing to the highest level. Usually inhibition stands for the change of the read-out against control, counted positive when it falls. As a reminder, the Ki is a measure of affinity in units of concentration, obtained from inhibition or displacement. Read a low Ki as tighter binding. The term AUC(0-t) denotes the area under the concentration-time curve up to a stated or last time point. Low values mean low exposure, high ones high exposure. As a reminder, the Cmax is the peak of the concentration-time curve. As a reminder, the IC50 is the concentration at which inhibition is half-maximal. Read a low IC50 as greater potency in that assay.
